Data published in ChEMBL document CHEMBL4402547, “Synthesis and Pharmacological Characterization of Conformationally Restricted Retigabine Analogues as Novel Neuronal Kv7 Channel Activators” (J Med Chem, 2020).
pEC50: −log10 of the molar value. The source made the active and inactive calls. The rule behind the calls is not given here.

Legend:
[1] = molecular target: T1, Potassium voltage-gated channel subfamily KQT member 2 (Homo sapiens, UniProt O43526); experiment: Activation of human Kv7.2 expressed in CHO cells assessed as delta V at 10 uM by whole cell patch clamp electrophysiology assay; format: cell-based
T1 sequence (O43526 whole entry): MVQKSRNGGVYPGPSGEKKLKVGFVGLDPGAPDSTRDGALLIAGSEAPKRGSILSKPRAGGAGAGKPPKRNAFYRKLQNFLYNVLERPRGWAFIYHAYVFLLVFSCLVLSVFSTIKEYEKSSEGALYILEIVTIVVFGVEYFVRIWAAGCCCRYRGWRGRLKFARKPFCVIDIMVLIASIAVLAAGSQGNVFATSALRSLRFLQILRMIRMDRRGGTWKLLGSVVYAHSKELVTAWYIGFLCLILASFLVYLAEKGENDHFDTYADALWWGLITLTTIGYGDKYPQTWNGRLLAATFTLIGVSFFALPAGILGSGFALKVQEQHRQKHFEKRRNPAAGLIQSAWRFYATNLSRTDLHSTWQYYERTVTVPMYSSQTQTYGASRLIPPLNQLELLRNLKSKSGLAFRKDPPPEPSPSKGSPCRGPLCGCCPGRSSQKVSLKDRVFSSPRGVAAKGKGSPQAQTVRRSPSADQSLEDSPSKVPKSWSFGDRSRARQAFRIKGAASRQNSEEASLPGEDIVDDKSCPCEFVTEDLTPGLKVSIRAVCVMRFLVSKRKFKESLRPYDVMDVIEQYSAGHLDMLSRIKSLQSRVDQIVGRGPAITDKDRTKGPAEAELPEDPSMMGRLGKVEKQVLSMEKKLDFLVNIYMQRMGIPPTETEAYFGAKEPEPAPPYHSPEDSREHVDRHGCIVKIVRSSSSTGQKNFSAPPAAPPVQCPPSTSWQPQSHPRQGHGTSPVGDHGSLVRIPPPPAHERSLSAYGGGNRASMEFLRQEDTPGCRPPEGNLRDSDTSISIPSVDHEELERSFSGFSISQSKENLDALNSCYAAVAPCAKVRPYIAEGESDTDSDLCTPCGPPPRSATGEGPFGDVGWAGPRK
Method in brief: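 Human Kv7.2 transiently expressed in CHO cells; whole-cell recordings at room temperature (20–22°C), pH 7.4 extracellular solution. 3-s ramps from −80 to +20 mV with 0.01–10 μM drug. ΔV taken as shift of the potential where current reaches 20% of peak, drug vs control, plotted against log concentration. Four-parameter logistic fit gives EC50; mean ± SD of ≥3 experiments.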

[2] = tested on: Potassium voltage-gated channel subfamily KQT member 2 (Homo sapiens), O43526 [W236L]; experiment: Activation of human Kv7.2 W236L mutant expressed in CHO cells assessed as channel current amplitude at 10 uM measured at holding potential of -40 mV by whole cell patch clamp electrophysiology assay; format: cell-based
Chain of Potassium voltage-gated channel subfamily KQT member 2 (Homo sapiens), O43526 [W236L] (O43526 whole entry W236L, the tested form may be a part): as the sequence (O43526 whole entry) above, with W236L counted along it
Method in brief: (§1)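 CHO cells transiently co-transfected (Lipofectamine 2000, 4 μg total cDNA, EGFP marker) with human channel cDNA in pcDNA3.1, recorded 24 h later. Whole-cell patch clamp at 20–22°C, 3–5 MΩ pipettes, perfused extracellular solution pH 7.4. Held at −80 mV; 3-s ramps −80 to +20 mV ± 10 μM drug. Current at −40 mV with vs without drug expressed as ratio; ≥3 cells from ≥2 transfections, mean ± SEM.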

[3] = molecular target: Voltage-gated potassium channel, KQT; KCNQ2(Kv7.2)/KCNQ3(Kv7.3) (Homo sapiens) (UniProt O43526+O43525); experiment: Activation of human Kv7.2/Kv7.3 expressed in CHO cells assessed as delta V at 10 uM by whole cell patch clamp electrophysiology assay; format: cell-based
[4] = molecular target: T2, Potassium voltage-gated channel subfamily KQT member 5 (Homo sapiens, UniProt Q9NR82); experiment: Activation of human Kv7.5 expressed in CHO cells assessed as increase in channel current amplitude by whole cell patch clamp electrophysiology assay; format: cell-based
T2 sequence (Q9NR82 whole entry): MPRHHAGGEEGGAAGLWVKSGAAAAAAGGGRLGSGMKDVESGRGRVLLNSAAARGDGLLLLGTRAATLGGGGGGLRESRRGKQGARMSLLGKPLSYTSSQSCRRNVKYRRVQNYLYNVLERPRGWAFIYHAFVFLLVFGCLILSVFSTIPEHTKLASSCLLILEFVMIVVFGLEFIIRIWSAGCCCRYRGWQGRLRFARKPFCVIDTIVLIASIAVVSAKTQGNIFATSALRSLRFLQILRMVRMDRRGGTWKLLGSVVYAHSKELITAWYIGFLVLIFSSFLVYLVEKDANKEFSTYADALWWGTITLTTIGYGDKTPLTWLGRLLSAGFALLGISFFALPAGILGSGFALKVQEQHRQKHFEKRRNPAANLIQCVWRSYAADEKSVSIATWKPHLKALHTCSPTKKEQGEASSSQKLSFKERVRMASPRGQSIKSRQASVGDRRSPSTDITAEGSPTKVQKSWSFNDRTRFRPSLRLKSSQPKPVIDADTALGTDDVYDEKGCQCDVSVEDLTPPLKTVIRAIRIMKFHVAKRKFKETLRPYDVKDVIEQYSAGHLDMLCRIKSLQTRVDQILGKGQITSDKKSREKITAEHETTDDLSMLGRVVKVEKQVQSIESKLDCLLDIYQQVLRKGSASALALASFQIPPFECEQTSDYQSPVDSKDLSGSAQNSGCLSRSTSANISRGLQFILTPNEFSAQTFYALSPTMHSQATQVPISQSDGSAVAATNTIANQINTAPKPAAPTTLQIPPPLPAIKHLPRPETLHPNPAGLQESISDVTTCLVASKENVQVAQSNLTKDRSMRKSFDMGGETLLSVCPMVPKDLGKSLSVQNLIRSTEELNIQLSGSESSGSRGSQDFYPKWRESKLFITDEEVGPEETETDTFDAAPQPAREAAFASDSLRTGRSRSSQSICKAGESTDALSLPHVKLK

[5] = molecular target: T1, Potassium voltage-gated channel subfamily KQT member 2; experiment: Activation of human Kv7.2 expressed in CHO cells assessed as increase in current amplitude at 10 uM measured at holding potential of 0 mV by whole cell patch clamp electrophysiology assay relative to control; format: cell-based
Method in brief: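 Transiently transfected CHO cells expressing human Kv7.2, whole-cell patch clamp at 20–22°C in HEPES-buffered saline pH 7.4. Cells held at −80 mV and ramped −80 to +20 mV over 3 s, before and during 10 μM drug. Ramp current at 0 mV taken as drug/control ratio; mean ± SEM of ≥3 cells, ≥2 transfections.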

[6] = molecular target: T1, Potassium voltage-gated channel subfamily KQT member 2; experiment: Activation of human Kv7.2 expressed in CHO cells assessed as increase in current amplitude at 10 uM measured at holding potential of -40 mV by whole cell patch clamp electrophysiology assay relative to control; format: cell-based; method in brief: as §1
[7] = tested on: Potassium voltage-gated channel subfamily KQT member 2 (Homo sapiens), O43526 [F168L]; experiment: Activation of ICA-insensitive human Kv7.2 F168L mutant expressed in CHO cells assessed as increase in channel current amplitude at 10 uM measured at holding potential of -40 mV by whole cell patch clamp electrophysiology assay; format: cell-based; method in brief: as §1
Chain of Potassium voltage-gated channel subfamily KQT member 2 (Homo sapiens), O43526 [F168L] (O43526 whole entry F168L): as the sequence (O43526 whole entry) above, with F168L counted along it

[8] = molecular target: T3, Potassium voltage-gated channel subfamily KQT member 4 (Homo sapiens, UniProt P56696); experiment: Activation of human Kv7.4 expressed in CHO cells assessed as delta V at 10 uM by whole cell patch clamp electrophysiology assay; format: cell-based
T3 sequence (P56696 whole entry): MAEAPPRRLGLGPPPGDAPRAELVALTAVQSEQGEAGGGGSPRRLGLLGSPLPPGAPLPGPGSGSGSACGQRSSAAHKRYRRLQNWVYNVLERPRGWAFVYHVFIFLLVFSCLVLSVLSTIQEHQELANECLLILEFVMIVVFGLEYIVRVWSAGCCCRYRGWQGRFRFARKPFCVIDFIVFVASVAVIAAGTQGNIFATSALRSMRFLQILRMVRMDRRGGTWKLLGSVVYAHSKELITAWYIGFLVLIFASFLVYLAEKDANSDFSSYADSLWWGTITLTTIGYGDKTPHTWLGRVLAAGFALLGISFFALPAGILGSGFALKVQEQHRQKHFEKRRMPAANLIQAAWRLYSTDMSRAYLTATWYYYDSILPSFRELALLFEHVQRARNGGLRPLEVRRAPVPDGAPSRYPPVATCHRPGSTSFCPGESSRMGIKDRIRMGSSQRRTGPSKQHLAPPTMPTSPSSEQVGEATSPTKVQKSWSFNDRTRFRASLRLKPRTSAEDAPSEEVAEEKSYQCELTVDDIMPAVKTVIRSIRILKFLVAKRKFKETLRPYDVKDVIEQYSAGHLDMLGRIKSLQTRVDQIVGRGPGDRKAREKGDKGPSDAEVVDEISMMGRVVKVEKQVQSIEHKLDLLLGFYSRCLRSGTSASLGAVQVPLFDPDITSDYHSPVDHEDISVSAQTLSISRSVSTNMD

[9] = Photostability of compound in pH 7.4 buffer assessed as compound degradation at 100 ug/ml incubated for 6 hrs under natural solar light-irradiation by HPLC analysis relative to control
Method in brief: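 DMSO solutions diluted in pH 7.4 buffer, held in 1 cm quartz cells and exposed to natural daylight. Light-shielded controls kept at 37°C in foil. Aliquots drawn at set intervals and parent compound loss measured by UHPLC: C18 column, 0.1% TFA water/acetonitrile gradient, 45°C, detection at 254 nm.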

[10] = molecular target: CYP450 (phase 1 metabolism) (Homo sapiens, UniProt P04798+P05177+P05181+P08684+P10632+P10635+P11509+P11712+P13584+P20813+P20815+P20853+P24462+P24903+P33260+P33261+P51589+P78329+P98187+Q02928+Q08477+Q16678+Q16696+Q5TCH4+Q6VVX0+Q7Z449+Q8TAV3+Q96SQ9+Q9HB55); experiment: Drug metabolism in human liver S9 fractions assessed as CYP450-mediated phase 1 metabolism at 1 mM preincubated for 5 mins followed by NADPH addition and measured after 60 mins by RP-UHPLC-DAD analysis relative to control; format: ADME, subcellular; conditions: read-out: Drug metabolism
Method in brief: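 Drug (1 mM stock, 2 μL) incubated with pooled human liver S9 fraction in 100 mM phosphate buffer pH 7.4. After 5 min preincubation, NADPH added and mixture kept 60 min at 37°C. Stopped with ice-cold methanol, centrifuged, supernatant analysed by RP-UHPLC-DAD. % turnover = 100 − (60 min/0 min concentration × 100). Controls: no-NADPH, and testosterone, 7-hydroxycoumarin, p-aminobenzoic acid.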

[11] = molecular target: T2, Potassium voltage-gated channel subfamily KQT member 5; experiment: Activation of human Kv7.5 expressed in CHO cells assessed as delta V at 10 uM by whole cell patch clamp electrophysiology assay; format: cell-based

Row | Structure (SMILES) | Activity [1] | Activity [2] | Activity [3] | pEC50 [4] | Activity [5] | Activity [6] | Activity [7] | Activity [8] | Drug degradation [9] | metabolised at 1 h, 1000 µM [10] | Activity [11] | Ratio [5] | Ratio [6]
1 | CC(C)(C)CC(=O)Nc1ccc2c(ccn2Cc2ccc(C(F)(F)F)cc2)c1 | -30 mV | inactive | -20 mV | 6.46 | Active | Active | Active | -24.43 mV | 8.45% | 17.3% | -19.7 mV |  | 
2 | CCCCCCC(=O)Nc1ccc2c(ccn2Cc2ccc(C(F)(F)F)cc2)c1 | -29.5 mV | inactive | -25.4 mV | 5.97 | Active | Active | Active | -32.85 mV | 9.15% | 48.7% | -25.6 mV |  | 
3 | CCOC(=O)Nc1ccc(NCc2ccc(F)cc2)cc1N [EZOGABINE] | -25.4 mV | inactive | -26.8 mV | 6.10 |  |  | Active | -15.19 mV | 43.5 to 47.3% | 3.11% | -21.95 mV | 2 | 6
